The text below walks through data of ChEMBL document CHEMBL4118066, “QSAR-driven design, synthesis and discovery of potent chalcone derivatives with antitubercular activity” (Eur J Med Chem, 2017).

≈ marks a conversion by molar mass, not a printed value.

Test [1] relates to Mycobacterium tuberculosis. Briefly: Antitubercular activity against rifampin-resistant Mycobacterium tuberculosis H37Rv ATCC 35838 after 7 days under normoxic condition by microplate Alamar blue assay. To be noted: H37Rv ATCC 35838, 168 h. The class given is functional. A digest of the protocol:
(§1)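 Replicating, normoxic cultures in Middlebrook 7H12 medium, exposed to compound for 7 d at 37 °C. Resazurin plus Tween 80 then added for a further 24 h at 37 °C. Fluorescence read at ex/em 530/590 nm. MIC is the lowest concentration giving 90% lower fluorescence than controls.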

Test [2] relates to Mycobacterium tuberculosis. Briefly: Antitubercular activity against isoniazid-resistant Mycobacterium tuberculosis H37Rv ATCC 35822 after 7 days under normoxic condition by microplate Alamar blue assay. The format is functional. To be noted: H37Rv ATCC 35822, 168 h. The method in brief:
as §1
(In general: Resazurin is reduced to fluorescent resorufin, in cell work by metabolically active cells.)

The MIC90 is an inhibitory concentration at the 90% level, which refers to growth in some studies and to a panel of isolates in others. Read a high MIC90 as weaker potency. Take `Cc1cccc(C(=O)/C=C/c2ccc([N+](=O)[O-])o2)c1`: the MIC90 came out at 3.78 µM (≈ 0.972 µg/mL) in test [1] and 1.93 µM (≈ 0.496 µg/mL) in test [2].

`CO[C@H]1/C=C/O[C@@]2(C)Oc3c(C)c(O)c4c(O)c(c(/C=N/N5CCN(C)CC5)c(O)c4c3C2=O)NC(=O)/C(C)=C\C=C\[C@H](C)[C@H](O)[C@@H](C)[C@@H](O)[C@@H](C)[C@H](OC(C)=O)[C@@H]1C` [RIFAMPIN] yielded an MIC90 in test [1] of more than 1 µM.

As to `COc1ccc(/C=C/C(=O)c2cccc(I)c2)cc1`, the values for the MIC90 in test [1] and in test [2] were 8.31 µM (≈ 3.03 µg/mL) and 7.75 µM (≈ 2.82 µg/mL), respectively.

As for `O=C(/C=C/c1ccc([N+](=O)[O-])o1)c1ccc(N2CCNCC2)cc1`, the MIC90 in test [1] was found to be 0.76 µM (≈ 0.249 µg/mL); in test [2] it was 0.19 µM (≈ 0.0622 µg/mL).

In the case of `Cc1ccc(C(=O)/C=C/c2ccc([N+](=O)[O-])s2)cc1`, the MIC90 in test [1] was found to be 1.21 µM (≈ 0.331 µg/mL); in test [2], 0.96 µM (≈ 0.262 µg/mL).

Consider `COc1ccc(/C=C/C(=O)c2cccc(Br)c2)cc1`, for which the MIC90 amounted to 9.28 µM (≈ 2.94 µg/mL) in test [1] and 4.94 µM (≈ 1.57 µg/mL) in test [2].

Regarding `Cc1ccccc1C(=O)/C=C/c1ccc([N+](=O)[O-])o1`, the MIC90 in test [1] was determined as 1.08 µM (≈ 0.278 µg/mL); in test [2] it was 1.07 µM (≈ 0.275 µg/mL).

As for `O=C(/C=C/c1ccc(Cl)s1)c1ccc(-n2ccnc2)cc1`, the MIC90 was determined as 8.89 µM (≈ 2.8 µg/mL) in test [1] and 9.03 µM (≈ 2.84 µg/mL) in test [2].

For the molecule `O=C(/C=C/c1ccc([N+](=O)[O-])o1)c1ccc(N2CCCCC2)cc1`, the MIC90 in test [1] was 0.07 µM (≈ 0.0228 µg/mL); in test [2] it was less than 0.03 µM.

In the case of `O=C(/C=C/c1ccc([N+](=O)[O-])s1)c1ccc(-n2ccnc2)cc1`, the MIC90 in test [1] stood at 0.6 µM (≈ 0.195 µg/mL); in test [2] it was 0.3 µM (≈ 0.0976 µg/mL).

In the case of `CC(C)(C)c1ccc(C(=O)/C=C/c2ccc([N+](=O)[O-])s2)cc1`, the MIC90 in test [1] was determined as 0.14 µM (≈ 0.0442 µg/mL); in test [2], 0.15 µM (≈ 0.0473 µg/mL).

On to `O=C(/C=C/c1ccc([N+](=O)[O-])o1)c1ccc(Br)cc1`, for which the results for the MIC90 in test [1] and in test [2] were 0.76 µM (≈ 0.245 µg/mL) and 0.58 µM (≈ 0.187 µg/mL), respectively.

As for `CC(C)(C)c1ccc(C(=O)/C=C/c2ccc([N+](=O)[O-])o2)cc1`, the MIC90 in test [1] came out at 0.29 µM (≈ 0.0868 µg/mL); in test [2], 0.22 µM (≈ 0.0659 µg/mL).

For `CCCCc1ccc(C(=O)/C=C/c2ccc([N+](=O)[O-])o2)cc1`, the figures for the MIC90 in test [1] and in test [2] were 4.7 µM (≈ 1.41 µg/mL) and 2.23 µM (≈ 0.667 µg/mL), respectively.

For the molecule `O=C(/C=C/c1ccc([N+](=O)[O-])o1)c1ccc(I)cc1`, the MIC90 in test [1] was found to be 1.18 µM (≈ 0.436 µg/mL); in test [2], 1.08 µM (≈ 0.399 µg/mL).

Take `O=C(/C=C/c1ccc([N+](=O)[O-])o1)c1ccc(-n2ccnc2)cc1`: the values for the MIC90 in test [1] and in test [2] were 1.19 µM (≈ 0.368 µg/mL) and 1.44 µM (≈ 0.445 µg/mL), respectively.

Turning to `NNC(=O)c1ccncc1` [ISONIAZID], the MIC90 in test [2] was more than 5 µM.

As to `CSc1ccc(C(=O)/C=C/c2ccc([N+](=O)[O-])o2)cc1`, the MIC90 in test [1] came to 0.24 µM (≈ 0.0694 µg/mL); in test [2] it was 0.8 µM (≈ 0.231 µg/mL).

Regarding `CSc1ccc(C(=O)/C=C/c2ccc([N+](=O)[O-])s2)cc1`, the MIC90 in test [1] was 0.14 µM (≈ 0.0428 µg/mL); in test [2], 0.22 µM (≈ 0.0672 µg/mL).

`O=C(/C=C/c1ccc([N+](=O)[O-])o1)c1ccc(-c2ccccc2)cc1`: the MIC90 in test [1] is 3.45 µM (≈ 1.1 µg/mL); in test [2], 0.29 µM (≈ 0.0926 µg/mL).

Take `O=C(/C=C/c1ccc([N+](=O)[O-])o1)c1cccc(Br)c1`: the values for the MIC90 in test [1] and in test [2] were 1.88 µM (≈ 0.606 µg/mL) and 1.12 µM (≈ 0.361 µg/mL), respectively.

With `O=C(/C=C/c1ccc([N+](=O)[O-])o1)c1ccc(N2CCOCC2)cc1`, the MIC90 worked out at 0.55 µM (≈ 0.181 µg/mL) in test [1] and 0.11 µM (≈ 0.0361 µg/mL) in test [2].

As for `O=C(/C=C/c1ccc([N+](=O)[O-])o1)c1ccc(C2CCCCC2)cc1`, the values for the MIC90 in test [1] and in test [2] were 1.12 µM (≈ 0.364 µg/mL) and 1.23 µM (≈ 0.4 µg/mL), respectively.

As to `CCCCc1ccc(C(=O)/C=C/c2ccc([N+](=O)[O-])s2)cc1`, the values for the MIC90 in test [1] and in test [2] were 0.48 µM (≈ 0.151 µg/mL) and 0.31 µM (≈ 0.0978 µg/mL), respectively.
